Jurkat NFkB inh: inhibitors of induced NF-kB luciferase reporter, primary screen, TCR NF-kB activation inhibitor project, cell-based, luminescence, uHTS; inhibition, % at 4 µM; AID 435003, 2010; actives 0.53% (n = 330,000); Jurkat, PMA/ionomycin-induced NF-kB luciferase reporter; in the data active means inhibition above about 50%
VIM-2 inh: VIM-2 metallo-beta-lactamase inhibitors, primary screen, biochemical, epi-absorbance readout, Pseudomonas aeruginosa enzyme; inhibition, % at 5.6 µM; actives 0.89% (n = 290,000); purified VIM-2, nitrocefin hydrolysis, epi-absorbance fluorescence;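 active means inhibition above the mean of all tested compounds plus 3 SD, cutoff set per screening run, cut at about 7.5% in these data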;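 further: red hydrolysis product quenches plate fluorescence so inhibitors raise well fluorescence; 0% = enzyme with DMSO and 100% = DMSO without enzyme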
697 NFkB inh: inhibitors of PMA/ionomycin-induced NF-kB reporter, 697 cells, primary screen, B-cell NF-kB inhibitor project, cell-based, luminescence, uHTS; 697 B-cell NF-kB luciferase reporter, 16 h; inhibition, % at 4 µM; actives 0.33% (n = 330,000); AID 435022, 2010; in the data active means inhibition above about 35%
IMP-1 inh: IMP-1 metallo-beta-lactamase inhibitors, primary screen, biochemical, epi-absorbance readout, Pseudomonas aeruginosa enzyme | metallo-beta-lactamase IMP-1 (Pseudomonas aeruginosa) | AID 1556, 2009 | actives 0.45% (n = 290,000) | purified IMP-1, nitrocefin hydrolysis, epi-absorbance fluorescence | inhibition, % at 5.6 µM;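 active means inhibition above the mean plus 3 SD of all compounds in the same screening run, cut at about 4.5% in these data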;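 further: 0% = IMP-1 with DMSO and 100% = DMSO wells lacking enzyme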
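System: Purified IMP-1 | Read-out basis: Percent enzyme inhibition | Controls: IMP-1 with DMSO as 0%, enzyme-free DMSO as 100% | Replicates: One well per compound | Doses: 5.6 µM nominal single concentration | Detection: Epi-absorbance fluorescence, 480 nm excitation, 530 nm emission | Incubation: 25 °C, 15 min preincubation, 25 min reaction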
aSyn UTR inh: MLPCN primary screen, SNCA 5' untranslated region; alpha-synuclein 5'UTR reporter, inhibitor activity; inhibition, % (tested at 7.5 µM); actives 0.82% (n = 300,000); in the data active means inhibition above about 60%;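 further: H4 neuroglioblastoma cells stably carrying SNCA 5'UTR luciferase fusion; 0% = DMSO wells and 100% = positive control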
Mdm2 MdmX PPI: inhibitors of human Mdm2-MdmX association, primary screen, cell-based, luminescence, split luciferase, SaOS-2, uHTS; inhibition, % at 8 µM; AID 485346, 2010; actives 3% (n = 330,000); SaOS-2 split-luciferase Mdm2/MdmX complementation; Protein Mdm4 (Homo sapiens) + E3 ubiquitin-protein ligase Mdm2 (Homo sapiens), …;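 active means inhibition of at least 50% at 8 µM in the primary screen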
Target sequence (O15151 whole entry, looked up): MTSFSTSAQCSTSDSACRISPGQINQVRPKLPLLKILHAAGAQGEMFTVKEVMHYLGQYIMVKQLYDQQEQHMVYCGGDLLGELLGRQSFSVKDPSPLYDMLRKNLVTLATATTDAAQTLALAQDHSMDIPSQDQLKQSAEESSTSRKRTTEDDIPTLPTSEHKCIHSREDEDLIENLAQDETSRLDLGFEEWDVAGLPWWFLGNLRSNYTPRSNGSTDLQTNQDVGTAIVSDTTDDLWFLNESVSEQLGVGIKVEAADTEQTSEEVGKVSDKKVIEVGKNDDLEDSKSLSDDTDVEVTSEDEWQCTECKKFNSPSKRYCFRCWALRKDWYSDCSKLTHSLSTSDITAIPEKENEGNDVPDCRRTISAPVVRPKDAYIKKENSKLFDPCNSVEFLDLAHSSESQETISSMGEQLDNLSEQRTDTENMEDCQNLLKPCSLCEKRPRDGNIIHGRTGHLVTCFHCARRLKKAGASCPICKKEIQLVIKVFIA
Target sequence (Q00987 whole entry, looked up): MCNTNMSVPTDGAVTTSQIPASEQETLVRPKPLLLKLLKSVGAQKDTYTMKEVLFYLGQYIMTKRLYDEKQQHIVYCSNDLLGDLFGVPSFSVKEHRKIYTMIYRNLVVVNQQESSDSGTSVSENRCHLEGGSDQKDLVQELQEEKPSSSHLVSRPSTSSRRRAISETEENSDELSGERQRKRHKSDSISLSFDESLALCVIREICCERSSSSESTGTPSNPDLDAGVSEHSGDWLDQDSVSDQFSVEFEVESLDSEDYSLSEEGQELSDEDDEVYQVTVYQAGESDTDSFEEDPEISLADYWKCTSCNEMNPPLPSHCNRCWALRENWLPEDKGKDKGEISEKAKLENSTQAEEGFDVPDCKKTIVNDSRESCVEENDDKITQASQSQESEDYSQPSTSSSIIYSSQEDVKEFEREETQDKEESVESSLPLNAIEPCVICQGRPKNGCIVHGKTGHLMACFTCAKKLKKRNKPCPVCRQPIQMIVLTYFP
Mdm2-MdmX conf: Mdm2-MdmX complex disruptors, retested hits, confirmation, luminescence, single concentration; actives 55% (n = 10,000); shares compounds with Mdm2 MdmX PPI; Mdm2-MdmX binding, luminescent assay; inhibition, % at 8 µM; in the data active means inhibition above about 40%
Full FLuc ctr: full-length luciferase signal inhibition, confirmation, counter-screen for Mdm2/MdmX interaction inhibitor project, cell-based, single concentration, SaOS-2; inhibition, % at 8 µM; shares compounds with Mdm2 MdmX PPI; actives 77% (n = 6,200); AID 504607, 2011; SaOS-2 full-length luciferase counterscreen, luminescence;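 active means mean inhibition at 8 µM reaching about 37%, which flags the compound as non-specific, limit read from the data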;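 further: p53-null SaOS-2 cells with luciferase driven by a doxycycline-inducible promoter; compound on cells about two nights before reading with doxycycline added after day one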
Starred values were filed as active, the others as inactive; · = no result given. This is a sample that favours compounds with a hit; in the whole collection about 4.7% have one here.

SMILES | Jurkat NFkB inh | VIM-2 inh | 697 NFkB inh | IMP-1 inh | aSyn UTR inh | Mdm2 MdmX PPI | Mdm2-MdmX conf | Full FLuc ctr
Nc1nnc(CC(=O)N/N=C/c2ccc(-c3ccc(Cl)cc3Cl)o2)s1 | 1 | -4 | 23 | -1 | 12 | 68* | 34 | 83*
O=C(N/N=C/c1ccccn1)c1cc(-c2ccccc2)nc2ccccc12 | -15 | -5 | -8 | -4 | 11 | 71* | 3 | ·
C/[N+]([O-])=C\c1cccc(OCCN2CCN(c3ncc(C(F)(F)F)cc3Cl)CC2)c1 | 2 | -2 | -2 | -2 | 24 | 4 | · | ·
Cc1ccc(S(=O)(=O)NNC(=O)c2cc3cc4ccccc4nc3s2)cc1 | 10 | 5 | 2 | 0 | -33 | 21 | · | ·
N/C(=N\OC(=O)c1cccc2ccccc12)c1ccncc1 | -23 | -1 | -26 | -2 | -53 | 51* | -5 | ·
CCN(CC)c1cc(C)c(C#N)c2nc3ccccc3n12 | 22 | -3 | -27 | -4 | 29 | 14 | · | ·
O=C(N/N=C/c1c[nH]c2ccccc12)c1cc(-c2ccccc2)n[nH]1 | 6 | -2 | 17 | -5 | -72 | 28 | · | ·
Cc1cc(NCCCO)n2c(nc3ccccc32)c1C#N | -5 | 6 | -6 | -2 | 15 | 10 | · | ·
O=C1NC[C@@H](c2ccccc2)OC(=O)[C@@H](Cc2ccc(F)cc2)CC/C=C/C[C@H]1CC(=O)N(CCO)Cc1ccccc1 | 21 | · | 9 | · | · | 62* | 47* | 53*
CCOC(=O)c1sc(=S)n(C)c1NC(=O)c1ccc(C(C)(C)C)cc1 | -4 | -4 | -21 | -2 | 22 | 61* | 31 | ·
Cc1ccc(N2C(=O)c3cccc(Oc4ccc(Cl)cc4)c3C2=O)c(C)c1 | 15 | -3 | -3 | -2 | -12 | 22 | · | ·
CC(=O)C1=C(C)NC(SCC(=O)c2ccc(F)cc2)=C(C#N)C1c1ccco1 (configuration not stated) | -9 | -2 | -6 | -3 | 18 | 35 | · | ·
CC(=O)OCC(=O)Nc1ccccc1C | -7 | -1 | 9 | -5 | -19 | 28 | · | ·
O=C(Nc1ccccc1[N+](=O)[O-])c1cc2ccccc2nc1Cl | -21 | -3 | -7 | -3 | -17 | 64* | -26 | ·
N#Cc1ccc(Nc2nc(-c3ccc(O)cc3O)cs2)cc1C(F)(F)F | -10 | · | -11 | · | · | 69* | 61* | 55*
CCOc1cc(N2CCOCC2)c(OCC)cc1NC(=O)c1cc(-c2ccco2)nc2ccccc12 | 48 | -3 | 2 | -4 | 114* | 70* | 66* | 72*
CCOc1ccc(S(=O)(=O)NCc2ccncc2)cc1NC(=O)c1ccccc1F | 28 | 1 | 5 | 0 | -4 | 67* | 8 | ·
COc1ccc(-n2nc(C(=O)NCC(=O)N(C)Cc3ccccc3)c3ccccc3c2=O)cc1OC | 17 | -5 | 1 | -3 | 9 | 19 | · | ·
CCOC(=O)c1c(NC(C)=O)sc2c(OCCN(CC)CC)c(Br)ccc12 | -14 | 4 | -14 | -2 | -7 | 55* | 14 | ·
NC(=O)c1cccc2ccccc12 | 9 | -3 | 13 | -1 | 13 | 11 | · | ·
COc1ccc(OCC(O)CN2CCC(CN3C(=O)c4cccc5cccc(c45)C3=O)CC2)cc1 (configuration not stated) | -4 | · | 5 | · | 3 | 19 | · | ·
COc1ccc(OC)c(NC(=S)N2c3ccccc3CC2C)c1 (configuration not stated) | -3 | -1 | -43 | 0 | -12 | 11 | · | ·
CC(OC(=O)c1ccncc1)C(=O)Nc1ccc([N+](=O)[O-])cc1Cl (configuration not stated) | 4 | 0 | -5 | -2 | -5 | 2 | · | ·
COc1ccccc1CN(C)C(=O)c1cc(-c2cccs2)nc2ccccc12 | 8 | -3 | 18 | 2 | 13 | 61* | 39 | 57*
COc1cccc(COC(=O)C2CCN(S(=O)(=O)c3ccc(C)cc3C)CC2)c1OC | -4 | · | 18 | · | 7 | 18 | · | ·
SMILES | Jurkat NFkB inh | VIM-2 inh | 697 NFkB inh | IMP-1 inh | aSyn UTR inh | Mdm2 MdmX PPI | Mdm2-MdmX conf | Full FLuc ctr
C=CC[C@@H](CC(=O)N(CCO)Cc1ccccc1)C(=O)NC[C@H](OC(=O)[C@@H](CC=C)Cc1ccc(F)cc1)c1ccccc1 | 3 | · | 28 | · | · | 85* | 71* | 49*
CCN(CC)c1ccc(N2C(=O)/C(=C/c3cccs3)SC2=S)cc1 | 13 | -2 | 1 | -3 | 12 | 52* | 20 | ·
Cc1ccc(NC(=S)NCc2ccc(Cl)cc2)c(OC(F)F)c1 | 12 | -5 | 15 | -1 | 12 | 11 | · | ·
Cc1[nH]n(-c2ccccc2)c(=O)c1C=Nc1cnc2ccccc2c1 | 15 | -2 | 12 | 0 | -7 | 7 | · | ·
O=S(=O)(c1ccc(OCC2CO2)cc1)c1ccc(OCC2CO2)cc1 (configuration not stated) | 5 | -2 | 7 | -3 | 17 | 87* | 34 | ·
Cc1cccc(/C=N/NC(=O)Cc2ccc(Cl)cc2)c1O | 20 | -4 | 13 | -2 | 14 | 64* | 42* | 30
CC(=O)Nc1ccc(NC(=O)C(C)OC(=O)C(C)SCC(=O)Nc2ccc(C)cc2)cc1 (configuration not stated) | -26 | · | -19 | · | -1 | -25 | · | ·
CCN(c1cccc(C)c1)S(=O)(=O)c1ccc(-c2cc(C)no2)s1 | 42 | -2 | -38 | -3 | 26 | 53* | 53* | 69*
COC(=O)N1C(=O)[C@](c2ccc(Cl)cc2)(C(C)C)N1C(=O)OC | -2 | -2 | 6 | -3 | -19 | 56* | 40 | 51*
CCN(CC)c1ccc(N2C(=O)CSC2=S)cc1 | 17 | 0 | -2 | 1 | -19 | 3 | · | ·
CC1CC(C)C[N+](=C2C=C(N3CCCC3)CC(C)(C)C2)C1 (configuration not stated) | · | 3 | · | -1 | -14 | · | · | ·

Assay outcomes as filed in PubChem.
